pEC50, pIC50, pKd: −log10 of the molar value.
Experiments:
[1] = Dissociation constant for a single binding site
How it was run: (§1)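 Bovine serum albumin (10 mg/mL) was pre-equilibrated with ~5 mCi tritiated water in 1 M GdnCl, 0.1 M NaH2PO4 pH 8.5 for ≥18 h at room temperature. Exchange-out ran with compound present. Aliquots were taken at timed intervals over ≥6 h, precipitated in ice-cold 10% TCA, filtered, and counted by scintillation. PFR came from the last 3–5 shared hydrogens. KD was derived from PFr = 1 + ([compound]/KD)^n.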

Albumin = Albumin (Homo sapiens, UniProt P02768); test: Inhibitory concentration bound to tryptophan containing region of Serum albumin in fluorescence quenching
How it was run: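 Increasing compound concentrations were added from stock buffer solutions to ~2 µM human serum albumin, which has a single Trp-214. The cuvette was kept air-free. Excitation was 295 nm with emission scanning at room temperature. Fluorescence maxima were corrected for inner-filter effects, and EC50 and Hill slope were derived.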

[2] = Effective concentration for tadpole immobility after 5 min (slow recovery); assay type: functional, frog; details: Amphibia, read-out: ED50 (the source's name)
How it was run: (§2)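 Tadpoles were exposed to compound in pond water and scored for loss of righting reflex over 5 min. They were then moved to fresh pond water and watched for recovery, intermittently for 3 h. EC50 values are estimates within 2-fold.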

[3] = (§3) Effective concentration to potentiate GABA responses; assay type: functional
How it was run: (§4)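 Stage V–VI Xenopus oocytes were defolliculated with collagenase and injected with 1–2 ng of each subunit cRNA in a 1:1 ratio. They were kept in ND96 with 50 µg/mL gentamicin at 18 °C for 3–5 days. Voltage-clamp recording was done under continuous ND96 superfusion (pH 7.5).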

[4] = Dissociation constant for a single binding site at 5 mM concentration; how it was run: as §1
[5] = Effective concentration for rapid onset of reversible immobility (tadpole) at about 0.1 mM; assay type: functional, frog; how it was run: as §2
[6] = as §3; assay type: functional; how it was run: as §4; remark: listed apart in the source
[7] = Effective concentration for tadpole immobility (less potent); assay type: functional, frog; how it was run: as §2

Chain of Albumin (P02768 whole entry): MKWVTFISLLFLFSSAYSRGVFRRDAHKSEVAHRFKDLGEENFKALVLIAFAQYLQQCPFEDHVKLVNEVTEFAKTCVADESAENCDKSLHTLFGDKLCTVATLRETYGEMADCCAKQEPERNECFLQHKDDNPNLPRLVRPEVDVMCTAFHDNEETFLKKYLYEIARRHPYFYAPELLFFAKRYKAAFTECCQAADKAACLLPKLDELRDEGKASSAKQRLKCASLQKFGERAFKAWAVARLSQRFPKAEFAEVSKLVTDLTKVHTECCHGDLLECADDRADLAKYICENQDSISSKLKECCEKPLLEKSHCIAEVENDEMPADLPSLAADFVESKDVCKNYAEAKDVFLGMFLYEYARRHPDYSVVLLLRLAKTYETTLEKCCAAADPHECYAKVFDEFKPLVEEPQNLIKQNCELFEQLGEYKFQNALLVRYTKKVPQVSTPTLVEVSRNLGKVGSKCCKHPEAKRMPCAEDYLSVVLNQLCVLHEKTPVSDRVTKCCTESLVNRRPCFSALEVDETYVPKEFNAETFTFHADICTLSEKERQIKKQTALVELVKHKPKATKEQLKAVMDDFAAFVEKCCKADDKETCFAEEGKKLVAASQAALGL

SMILES | pKd [1] | pIC50 (Albumin) | pEC50 [2] | ED50 [3] | pKd [4] | pEC50 [5] | pEC50 [6] | pEC50 [7]
FC(F)(F)C1(Br)N=N1 | 2.25 | 3.40 |  |  |  |  |  | 
FC(Cl)C(F)(F)C1(Br)N=N1 (configuration not stated) | 3.22 | 3.15 | 3.52 | 80 µM |  |  |  | 
FC(F)(F)C(Cl)Br (configuration not stated) [HALOTHANE] | 3.05 | 2.54 |  |  |  |  |  | 
[N-]=[N+]=CC(F)(F)F |  | 2.92 |  |  | 2.89 |  |  | 
FC(F)(C(Cl)Br)C1N=N1 (configuration not stated) | 3.70 | 3.10 |  |  |  | 4.00 | 4.30 | 
FC(Cl)C(F)(F)C1(F)N=N1 (configuration not stated) | 2.32 | 2.66 |  |  |  |  |  | 2.60

Reference: ChEMBL document CHEMBL1135935, “Halogenated diazirines as photolabel mimics of the inhaled haloalkane anesthetics” (J Med Chem, 2002)
